# Measurements reported in ChEMBL document CHEMBL1136904, “Histone deacetylase inhibitors with a primary amide zinc binding group display antitumor activity in xenograft model” (Bioorg Med Chem Lett, 2009).
# Calls of active or inactive are those of the source.
# How the values were obtained:
# [1] = test system: HeLa; test: Antiproliferative activity against human HeLa cells after 72 hrs by celltiter-blue cell viability assay; type: functional, cell-based
# How it was run: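 72 h proliferation assay in HeLa cervical cancer cells, giving IC50; means of two or more experiments.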
# [2] = target: Histone deacetylase 1 (Homo sapiens, UniProt Q13547); test: Inhibition of C-terminal FLAG tagged HDAC1
# [3] = Intrinsic clearance in human liver microsomes in presence of NADPH; type: ADME, Microsome
# How it was run: (§1)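 Metabolic stability measured in liver microsomes (rat, human, dog) in the presence of NADPH. Intrinsic clearance expressed as µL/min/mg protein.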
# [4] = Intrinsic clearance in rat liver microsomes in presence of NADPH; type: ADME, Microsome; how it was run: as §1
# [5] = Intrinsic clearance in dog liver microsomes in presence of NADPH; type: ADME, Canis lupus familiaris, Microsome; how it was run: as §1
# [6] = Intrinsic clearance in human microsomes in presence of UDPGA; type: ADME, Microsome
# How it was run: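 Glucuronidation measured in human microsomes in the presence of UDPGA. Intrinsic clearance expressed as µL/min/mg protein.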
# [7] = target: T1, Histone deacetylase 8 (Homo sapiens, UniProt Q9BY41); test: Inhibition of His-tagged HDAC8 catalytic domain expressed in Escherichia coli
# T1 sequence (Q9BY41 whole entry): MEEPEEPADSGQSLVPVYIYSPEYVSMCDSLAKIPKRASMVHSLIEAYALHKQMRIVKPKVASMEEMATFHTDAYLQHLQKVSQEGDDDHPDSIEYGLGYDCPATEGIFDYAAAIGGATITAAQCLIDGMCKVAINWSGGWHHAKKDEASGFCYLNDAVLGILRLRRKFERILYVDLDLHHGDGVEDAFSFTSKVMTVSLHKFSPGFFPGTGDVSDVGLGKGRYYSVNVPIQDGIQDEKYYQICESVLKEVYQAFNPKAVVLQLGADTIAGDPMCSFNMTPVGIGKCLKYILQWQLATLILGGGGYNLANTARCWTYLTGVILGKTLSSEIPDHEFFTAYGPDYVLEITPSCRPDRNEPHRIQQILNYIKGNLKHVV
# [8] = target: T2, Protein deacetylase HDAC6 (Homo sapiens, UniProt Q9UBN7); test: Inhibition of C-terminal FLAG tagged HDAC6
# T2 sequence (Q9UBN7 whole entry): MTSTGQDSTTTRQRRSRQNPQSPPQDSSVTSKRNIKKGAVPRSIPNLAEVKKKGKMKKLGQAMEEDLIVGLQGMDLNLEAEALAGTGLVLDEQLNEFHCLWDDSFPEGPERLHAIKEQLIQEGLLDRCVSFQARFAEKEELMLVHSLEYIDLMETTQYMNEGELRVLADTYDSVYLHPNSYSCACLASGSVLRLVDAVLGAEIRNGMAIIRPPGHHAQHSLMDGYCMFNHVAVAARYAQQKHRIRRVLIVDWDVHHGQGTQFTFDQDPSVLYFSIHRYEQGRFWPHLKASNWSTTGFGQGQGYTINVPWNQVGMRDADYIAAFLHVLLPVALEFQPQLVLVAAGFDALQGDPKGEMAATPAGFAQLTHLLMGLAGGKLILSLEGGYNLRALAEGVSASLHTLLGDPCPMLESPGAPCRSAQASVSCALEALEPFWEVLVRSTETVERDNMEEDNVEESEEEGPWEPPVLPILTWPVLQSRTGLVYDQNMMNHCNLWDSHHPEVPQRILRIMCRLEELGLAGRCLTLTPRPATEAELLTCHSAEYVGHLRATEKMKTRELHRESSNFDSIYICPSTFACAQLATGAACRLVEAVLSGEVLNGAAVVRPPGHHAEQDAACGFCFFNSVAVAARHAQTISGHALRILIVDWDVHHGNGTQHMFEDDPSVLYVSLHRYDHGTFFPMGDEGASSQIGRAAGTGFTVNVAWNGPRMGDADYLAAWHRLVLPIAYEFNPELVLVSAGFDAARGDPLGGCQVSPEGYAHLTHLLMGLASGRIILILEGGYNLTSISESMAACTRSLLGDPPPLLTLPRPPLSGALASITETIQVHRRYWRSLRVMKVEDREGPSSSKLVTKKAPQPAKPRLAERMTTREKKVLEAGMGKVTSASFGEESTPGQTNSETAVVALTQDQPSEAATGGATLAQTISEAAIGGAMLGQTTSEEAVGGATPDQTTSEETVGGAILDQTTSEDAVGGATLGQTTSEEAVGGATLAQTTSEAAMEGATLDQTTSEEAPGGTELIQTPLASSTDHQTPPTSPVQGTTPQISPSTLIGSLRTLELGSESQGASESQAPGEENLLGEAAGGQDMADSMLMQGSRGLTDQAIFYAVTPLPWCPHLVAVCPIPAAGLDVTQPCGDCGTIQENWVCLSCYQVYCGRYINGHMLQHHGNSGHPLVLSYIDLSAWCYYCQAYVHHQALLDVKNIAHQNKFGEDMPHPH
# [9] = Toxicity in ip dosed mouse assessed as maximum tolerated dose administered daily for 2 weeks; type: organism-based; details: in vivo
# How it was run: (§2)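 Preliminary tolerability study in mice, with intraperitoneal dosing once daily for 2 weeks. The maximum tolerated dose was defined as the dose giving no mortality and body weight loss below 5%.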
# [10] = test system: A549; test: Antiproliferative activity against human A549 cells after 72 hrs by celltiter-blue cell viability assay; type: functional, cell-based; details: A549, 72 h
# [11] = test system: Mus musculus; test: Toxicity against human HCT116 cells xenografted nude mouse assessed as body weight loss at 100 mg/kg, ip administered once daily for 18 days; type: organism-based, HCT-116; design: dose 100 mg/kg, route intraperitoneal; details: in vivo, 432 h
# [12] = target: Histone deacetylase 2 (Homo sapiens, UniProt Q92769); test: Inhibition of C-terminal FLAG tagged HDAC2
# [13] = test system: Mus musculus; test: Toxicity in mouse assessed as mortality at 100 mg/kg, ip administered daily for 2 weeks; type: organism-based; design: dose 100 mg/kg, route intraperitoneal; details: in vivo, 336 h; how it was run: as §2
# [14] = test system: Mus musculus; test: Increase in histone acetylation in human HCT116 cells xenografted nude mouse at 100 mg/kg, ip measured for 24 hrs; type: functional, organism-based; design: dose 100 mg/kg; details: HCT-116
# How it was run: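 Target engagement in nude mice bearing HCT116 xenografts, 4 per group. Single ip dose of 100 mpk, with vehicle controls. Histone acetylation measured in tumor biopsies at time points after administration and reported as mean ± SEM.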
# [15] = test system: HCT-116; test: Antitumor activity against human HCT116 cells xenografted nude mouse assessed as tumor growth inhibition at 100 mg/kg, ip administered once daily for 18 days relative to control; type: functional; details: HCT-116, ip, 432 h, route intraperitoneal, read-out: TGI
# How it was run: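 HCT116 human colon carcinoma xenografts in nude mice, 12 per group. Dosed intraperitoneally once daily for 18 days and compared with vehicle-treated animals. Tumor growth followed over time and reported as mean ± SEM.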
# [16] = test system: Mus musculus; test: Toxicity in mouse assessed as body weight loss at 100 mg/kg, ip administered daily for 2 weeks; type: organism-based; design: dose 100 mg/kg, route intraperitoneal; details: in vivo, 336 h
# How it was run: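 Preliminary MTD study in mice. Intraperitoneal dosing once daily for 2 weeks, tracking mortality and body weight loss. Tolerated dose defined as no mortality and body weight loss below 5%.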
# [17] = target: Histone deacetylase 4 (Homo sapiens, UniProt P56524); test: Inhibition of His-tagged HDAC4 catalytic domain expressed in Escherichia coli
# [18] = test system: HCT-116; test: Antiproliferative activity against human HCT116 cells after 72 hrs by celltiter-blue cell viability assay; type: functional, cell-based; details: HCT-116, 72 h
# [19] = target: Histone deacetylase 3 (Homo sapiens, UniProt O15379); test: Inhibition of C-terminal FLAG tagged HDAC3
# [20] = test system: Mus musculus; test: Toxicity against human HCT116 cells xenografted nude mouse assessed as body weight loss at 150 mg/kg, ip administered once daily for 18 days; type: organism-based, HCT-116; design: dose 150 mg/kg, route intraperitoneal; details: in vivo, 432 h
# Sequence of Histone deacetylase 1 (Q13547 whole entry): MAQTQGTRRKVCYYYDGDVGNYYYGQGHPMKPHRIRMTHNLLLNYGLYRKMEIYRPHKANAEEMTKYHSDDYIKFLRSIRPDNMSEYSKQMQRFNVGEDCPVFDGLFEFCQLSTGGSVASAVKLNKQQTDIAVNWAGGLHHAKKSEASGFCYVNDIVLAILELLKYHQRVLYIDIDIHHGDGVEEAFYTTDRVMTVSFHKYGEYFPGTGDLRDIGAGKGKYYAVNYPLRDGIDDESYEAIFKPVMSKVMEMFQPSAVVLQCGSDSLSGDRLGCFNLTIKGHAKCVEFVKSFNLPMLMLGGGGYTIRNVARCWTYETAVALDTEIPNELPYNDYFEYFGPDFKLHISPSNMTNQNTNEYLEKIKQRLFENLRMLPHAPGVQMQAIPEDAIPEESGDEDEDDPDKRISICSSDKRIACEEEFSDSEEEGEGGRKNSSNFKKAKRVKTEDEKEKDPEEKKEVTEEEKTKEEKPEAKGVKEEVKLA
# Sequence of Histone deacetylase 2 (Q92769 whole entry): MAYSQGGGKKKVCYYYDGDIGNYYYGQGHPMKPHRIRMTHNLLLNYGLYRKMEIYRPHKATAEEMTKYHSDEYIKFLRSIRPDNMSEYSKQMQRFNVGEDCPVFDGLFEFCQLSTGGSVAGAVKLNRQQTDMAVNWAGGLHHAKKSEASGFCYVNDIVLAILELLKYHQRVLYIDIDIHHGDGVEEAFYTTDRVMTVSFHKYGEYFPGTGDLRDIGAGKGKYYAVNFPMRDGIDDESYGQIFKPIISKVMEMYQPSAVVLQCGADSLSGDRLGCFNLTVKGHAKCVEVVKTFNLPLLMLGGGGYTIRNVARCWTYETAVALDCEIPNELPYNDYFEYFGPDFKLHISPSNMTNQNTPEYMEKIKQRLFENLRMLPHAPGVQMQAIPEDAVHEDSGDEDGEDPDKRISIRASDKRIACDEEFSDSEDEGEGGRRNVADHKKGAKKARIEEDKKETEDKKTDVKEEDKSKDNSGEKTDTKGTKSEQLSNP
# Sequence of Histone deacetylase 4 (P56524 whole entry, the tested form may be a part): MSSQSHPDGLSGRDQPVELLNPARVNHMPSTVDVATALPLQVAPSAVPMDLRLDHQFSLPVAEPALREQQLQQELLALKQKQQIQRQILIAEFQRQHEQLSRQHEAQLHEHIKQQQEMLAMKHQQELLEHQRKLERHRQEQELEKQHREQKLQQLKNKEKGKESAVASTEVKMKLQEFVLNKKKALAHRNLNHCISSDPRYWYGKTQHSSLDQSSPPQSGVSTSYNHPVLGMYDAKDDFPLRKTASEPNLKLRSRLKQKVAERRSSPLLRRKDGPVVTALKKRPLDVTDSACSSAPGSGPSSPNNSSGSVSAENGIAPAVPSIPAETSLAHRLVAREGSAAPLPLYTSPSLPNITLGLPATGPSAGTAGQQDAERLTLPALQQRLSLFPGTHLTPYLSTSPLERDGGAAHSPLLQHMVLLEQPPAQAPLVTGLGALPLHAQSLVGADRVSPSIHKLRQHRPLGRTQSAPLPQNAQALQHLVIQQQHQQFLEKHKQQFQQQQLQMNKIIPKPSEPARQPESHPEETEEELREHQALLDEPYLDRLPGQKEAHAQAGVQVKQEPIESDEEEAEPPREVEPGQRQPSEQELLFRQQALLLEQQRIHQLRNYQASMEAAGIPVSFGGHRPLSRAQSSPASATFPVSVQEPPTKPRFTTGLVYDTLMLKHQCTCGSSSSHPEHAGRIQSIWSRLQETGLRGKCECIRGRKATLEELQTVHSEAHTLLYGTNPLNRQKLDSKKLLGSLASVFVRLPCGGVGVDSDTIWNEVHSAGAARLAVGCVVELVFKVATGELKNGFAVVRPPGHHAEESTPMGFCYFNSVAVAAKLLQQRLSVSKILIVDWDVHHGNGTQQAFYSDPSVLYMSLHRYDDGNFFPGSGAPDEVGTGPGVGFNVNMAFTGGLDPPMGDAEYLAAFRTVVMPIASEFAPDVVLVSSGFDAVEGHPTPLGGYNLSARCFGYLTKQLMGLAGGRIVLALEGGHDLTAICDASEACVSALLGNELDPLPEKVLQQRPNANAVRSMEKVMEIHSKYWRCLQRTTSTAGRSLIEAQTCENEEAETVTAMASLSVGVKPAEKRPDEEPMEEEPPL
# Sequence of Histone deacetylase 3 (O15379 whole entry): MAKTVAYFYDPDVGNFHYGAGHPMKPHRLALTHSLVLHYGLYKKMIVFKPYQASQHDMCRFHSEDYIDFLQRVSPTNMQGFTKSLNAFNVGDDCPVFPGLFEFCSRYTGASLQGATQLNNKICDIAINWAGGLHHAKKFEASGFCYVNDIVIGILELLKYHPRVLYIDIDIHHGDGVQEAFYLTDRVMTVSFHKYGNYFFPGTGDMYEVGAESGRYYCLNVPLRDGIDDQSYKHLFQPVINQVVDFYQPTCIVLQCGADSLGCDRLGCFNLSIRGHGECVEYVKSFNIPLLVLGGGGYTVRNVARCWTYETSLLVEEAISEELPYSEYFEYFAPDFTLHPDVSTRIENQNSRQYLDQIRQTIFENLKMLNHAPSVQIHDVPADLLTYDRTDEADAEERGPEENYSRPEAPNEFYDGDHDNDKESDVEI
SMILES,IC50 [1],IC50 [2],further results
COc1ccc2[nH]c(C)c(CC(=O)N[C@@H](CCCCCC(=O)Nc3nncs3)c3ncc(-c4ccc5ccccc5c4)[nH]3)c2c1,4700 nM,350 nM,–
COc1ccc2[nH]c(C)c(CC(=O)N[C@@H](CCCCCC(=O)NO)c3ncc(-c4ccc5ccccc5c4)[nH]3)c2c1,180 nM,3 nM,–
CN(C)S(=O)(=O)N[C@@H](CCCCCC(=O)O)c1ncc(-c2ccc3ccccc3c2)[nH]1,26400 nM,220 nM,–
CCC(=O)CCCCC[C@@H]1NC(=O)[C@H]2CCCCN2C(=O)[C@H]([C@@H](C)CC)NC(=O)[C@H](Cc2cn(OC)c3ccccc23)NC1=O [APICIDIN],290 nM,–,–
COc1ccc2[nH]c(C)c(CC(=O)N[C@@H](CCCCCC(=O)Nc3ccccc3N)c3ncc(-c4ccc5ccccc5c4)[nH]3)c2c1,1340 nM,110 nM,–
COc1ccc2[nH]c(C)c(CC(=O)N[C@@H](CCCCCC(=O)O)c3ncc(-c4ccc5ccccc5c4)[nH]3)c2c1,390 nM,28 nM,microsomal CLint [3]: 9 µL/min/mg; microsomal CLint [4]: 177 µL/min/mg; microsomal CLint [5]: 3 µL/min/mg; microsomal CLint [6]: 24 µL/min/mg
COc1ccc2[nH]c(C)c(CC(=O)N[C@@H](CCCCCC(=O)NS(C)(=O)=O)c3ncc(-c4ccc5ccccc5c4)[nH]3)c2c1,8000 nM,47 nM,–
COc1ccc2[nH]c(C)c(CC(=O)N[C@@H](CCCCCC(=O)NCc3ccccc3)c3ncc(-c4ccc5ccccc5c4)[nH]3)c2c1,6800 nM,1000 nM,–
COc1ccc2[nH]c(C)c(CC(=O)N[C@@H](CCCCCC(C)=O)c3ncc(-c4ccccc4)[nH]3)c2c1,–,27 nM,–
COc1ccc2[nH]c(C)c(CC(=O)N[C@@H](CCCCCC(N)=O)c3ncc(-c4ccc5ccccc5c4)[nH]3)c2c1,440 nM,–,IC50 [7]: > 5000 nM; IC50 [8]: 120 nM; MTD at 336 h [9]: 100 mg/kg; IC50 [10]: 3560 nM; Activity [11]: < 5%; IC50 [12]: 160 nM; Activity [13]: Non-toxic; Activity [14]: Active; inhibition in vivo at 100 mg/kg [15]: 29%; Activity [16]: < 5%; IC50 [17]: > 10000 nM; IC50 [18]: 860 nM; IC50 [19]: 250 nM
COc1ccc2[nH]c(C)c(CC(=O)N[C@@H](CCCCCC(=O)Nc3ccccc3)c3ncc(-c4ccc5ccccc5c4)[nH]3)c2c1,5900 nM,200 nM,–
CONC(=O)CCCCC[C@H](NC(=O)Cc1c(C)[nH]c2ccc(OC)cc12)c1ncc(-c2ccc3ccccc3c2)[nH]1,660 nM,34 nM,–
CNC(=O)CCCCC[C@H](NC(=O)Cc1c(C)[nH]c2ccc(OC)cc12)c1ncc(-c2ccc3ccccc3c2)[nH]1,1700 nM,120 nM,–
O=C(O)CCCCC[C@H](NS(=O)(=O)c1ccccc1[N+](=O)[O-])c1ncc(-c2ccc3ccccc3c2)[nH]1,6860 nM,19 nM,–
O=C(O)CCCCC[C@H](NC(=O)c1cncs1)c1ncc(-c2ccc3ccccc3c2)[nH]1,5800 nM,23 nM,–
COc1ccc2[nH]c(C)c(CC(=O)N[C@@H](CCCCCC(=O)N(C)C)c3ncc(-c4ccc5ccccc5c4)[nH]3)c2c1,3800 nM,170 nM,–
CN1CC[C@@H](C(=O)N[C@@H](CCCCCC(=O)O)c2ncc(-c3ccc4ccccc4c3)[nH]2)C1,> 25000 nM,73 nM,–
CCNC(=O)CCCCC[C@H](NC(=O)Cc1c(C)[nH]c2ccc(OC)cc12)c1ncc(-c2ccc3ccccc3c2)[nH]1,2700 nM,66 nM,–
O=C(CCCCCCC(=O)Nc1ccccc1)NO [VORINOSTAT],–,–,Activity [20]: < 5%
COc1ccc2[nH]c(C)c(CC(=O)N[C@@H](CCCCCC(=O)NC(C)C)c3ncc(-c4ccc5ccccc5c4)[nH]3)c2c1,12000 nM,480 nM,–
CCC(=O)CCCCC[C@H](NC(=O)Cc1c(C)[nH]c2ccc(OC)cc12)c1ncc(-c2ccc3ccccc3c2)[nH]1,200 nM,27 nM,–
COc1ccc2[nH]c(C)c(CC(=O)N[C@@H](CCCCCC(=O)NS(=O)(=O)C(F)(F)F)c3ncc(-c4ccc5ccccc5c4)[nH]3)c2c1,33500 nM,94 nM,–
CN1CCC(C(=O)N[C@@H](CCCCCC(=O)O)c2ncc(-c3ccc4ccccc4c3)[nH]2)CC1,35000 nM,35 nM,–
CN1CC[C@H](C(=O)N[C@@H](CCCCCC(=O)O)c2ncc(-c3ccc4ccccc4c3)[nH]2)C1,> 25000 nM,40 nM,–
